The text below walks through data of ChEMBL document CHEMBL1828551, “Synthesis, biochemical and molecular modelling studies of antiproliferative azetidinones causing microtubule disruption and mitotic catastrophe” (Eur J Med Chem, 2011).

Activity calls are given as the source filed them. No cut-off for these calls is given here.

Assay [1] deals with MCF7. Briefly: Antiproliferative activity against ER expressing human MCF7 cells after 72 hrs by MTT assay. As to conditions: MCF7, 72 h. The assay is classed as functional, cell-based. Summed up:
(§1)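 Cells seeded at 2.5×10^4 cells/mL, held 24 h at 37°C, then dosed from ethanol stocks over 1 nM–100 μM for 72 h; vehicle 1% v/v ethanol. MTT added to 1 mg/mL final, 2 h in dark at 37°C, DMSO solubilisation 20 min RT, absorbance read. Viability set relative to untreated controls; IC50 from % viability vs concentration. Triplicate wells, ≥3 experiments, mean ± SEM. MCF-7 grown in MEM with 10% FBS, 2 mM glutamine and 1% non-essential amino acids; MDA-MB-231 grown in DMEM with 10% FBS and 2 mM glutamine.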
A general note: Tetrazolium assays rely on reduction of a dye to a coloured formazan, in cell work by metabolically active cells.

Assay [2] deals with MDA-MB-231. Kind of assay: Antiproliferative activity against ER-independent human MDA-MB-231 cells after 72 hrs by MTT assay. The class given is functional, cell-based. Conditions: MDA-MB-231, 72 h. Summed up:
as §1

Assay [3] relates to MCF7. Briefly: Antiproliferative activity against ER expressing human MCF7 cells assessed as cell death at 10 uM after 72 hrs by LDH assay.
In assay [4] the test system is MDA-MB-231. Briefly: Antiproliferative activity against ER-independent human MDA-MB-231 cells assessed as cell death at 10 uM after 72 hrs by LDH assay.
Another assay is filed under the species Bos taurus. Kind of assay: Inhibition of bovine tubulin polymerization at 10 uM after 60 mins by spectrophotometric analysis. Summed up: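 Purified bovine brain tubulin in G-PEM buffer (80 mM PIPES pH 6.9, 0.5 mM MgCl2, 1 mM EGTA, 1 mM GTP, 10.2% glycerol) was mixed with drug at 10 μM or 1% ethanol vehicle. Assembly was started by warming from 4 to 37°C and turbidity read at 340 nm every 30 s for 60 min at 37°C. Run in triplicate.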

Assay [5] has as its system MCF7. Briefly: Effect on microtubule network in human MCF7 cells assessed as microtubule depolymerization at 100 nM after 16 hrs by confocal microscopic analysis. The assay is classed as functional, cell-based. Summed up:
(§2)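 MCF-7 cells seeded at 1×10^5 per well on chamber glass slides, exposed 16 h (vehicle 1% v/v ethanol). Permeabilised with 0.1% Triton X-100 in PBS, fixed in methanol 30 min at -20°C, blocked in 5% BSA. Stained with DM1A anti-tubulin (1:20, 1 h RT), then FITC rabbit anti-mouse (1:200, 1 h RT). Mounted with DAPI and imaged by confocal microscopy; three separate experiments.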

Assay [6] concerns MCF7. Briefly: Antimitotic activity in human MCF7 cells assessed as mitotic catastrophe at 100 nM after 16 hrs using DAPI staining based immunofluorescence analysis. The assay is classed as functional, cell-based. Summed up:
as §2

Assay [7] concerns MCF7. Briefly: Cell cycle arrest in human MCF7 cells assessed as accumulation at sub-G1 phase at 100 nM after 48 hrs by propidium iodide staining based flow cytometric analysis (reference value: 1.65+/-0.38%). The class given is functional. In general terms: A flow cytometer gives signals particle by particle.
Assay [8] relates to MCF7. Briefly: Cell cycle arrest in human MCF7 cells assessed as accumulation at G1 phase at 100 nM after 48 hrs by propidium iodide staining based flow cytometric analysis (reference value: 60.22+/-3.1%). The class given is functional.
Assay [9] deals with MCF7. Kind of assay: Cell cycle arrest in human MCF7 cells assessed as accumulation at S phase at 100 nM after 48 hrs by propidium iodide staining based flow cytometric analysis (reference value: 8.77+/-0.9%). The assay is classed as functional.
The test system of assay [10] is MCF7. Kind of assay: Cell cycle arrest in human MCF7 cells assessed as accumulation at G2/M phase at 100 nM after 48 hrs by propidium iodide staining based flow cytometric analysis (reference value: 52.02+/-5.9%). The class given is functional.
The subject of assay [11] is MCF7. Briefly: Cell cycle arrest in human MCF7 cells assessed as appearance of polyploidy at 100 nM after 48 hrs by propidium iodide staining based flow cytometric analysis (reference value: 8.33+/-2.5%). The class given is functional.
Assay [12] concerns MCF7. Kind of assay: Effect on microtubule network in human MCF7 cells assessed as microtubule depolymerization at 500 nM after 16 hrs by confocal microscopic analysis. The assay is classed as functional, cell-based. Summed up:
as §2

Assay [13] concerns MCF7. Briefly: Antimitotic activity in human MCF7 cells assessed as mitotic catastrophe at 500 nM after 16 hrs using DAPI staining based immunofluorescence analysis. The assay is classed as functional, cell-based. The procedure, abridged: as §2
In assay [14] the test system is MCF7. Kind of assay: Cell cycle arrest in human MCF7 cells assessed as accumulation at sub-G1 phase at 500 nM after 48 hrs by propidium iodide staining based flow cytometric analysis (reference value: 1.65+/-0.38%). The class given is functional.
Assay [15] deals with MCF7. Briefly: Cell cycle arrest in human MCF7 cells assessed as accumulation at G1 phase at 500 nM after 48 hrs by propidium iodide staining based flow cytometric analysis (reference value: 60.22+/-3.1%). The assay is classed as functional.
Assay [16] deals with MCF7. Kind of assay: Cell cycle arrest in human MCF7 cells assessed as accumulation at S phase at 500 nM after 48 hrs by propidium iodide staining based flow cytometric analysis (reference value: 8.77+/-0.9%). The class given is functional.
For assay [17], the system named is MCF7. Briefly: Cell cycle arrest in human MCF7 cells assessed as accumulation at G2/M phase at 500 nM after 48 hrs by propidium iodide staining based flow cytometric analysis (reference value: 52.02+/-5.9%). The class given is functional.
Assay [18] has as its system MCF7. Briefly: Cell cycle arrest in human MCF7 cells assessed as appearance of polyploidy at 500 nM after 48 hrs by propidium iodide staining based flow cytometric analysis (reference value: 8.33+/-2.5%). The assay is classed as functional.

As usually defined, the IC50 is the concentration at which inhibition is half-maximal.

For `COc1ccc([C@@H]2[C@@H](c3ccccc3)C(=O)N2c2cc(OC)c(OC)c(OC)c2)cc1OC` (relative stereo), the IC50 was determined as 460 nM with MCF7 [1] and 530 nM in the assay on MDA-MB-231 [2]. Moreover, the Activity in the assay on MCF7 [3] was 3%; in the assay on MDA-MB-231 [4], 0%.

`COc1cc(N2C(=O)[C@H](c3ccccc3)[C@H]2c2ccc(OC)c(OC)c2OC)cc(OC)c1OC`: the values for the IC50 in the assay with MCF7 [1] and in the assay with MDA-MB-231 [2] were 1120 nM and 1960 nM, respectively. For the same molecule, the Activity in the assay with MDA-MB-231 [4] stood at 6.1%.

As to `COc1ccc(/C=C/[C@@H]2[C@@H](c3ccccc3)C(=O)N2c2cc(OC)c(OC)c(OC)c2)cc1` (relative stereo), the IC50 with MCF7 [1] was 1990 nM.

Take `COc1cc(N2C(=O)[C@H](c3ccccc3)[C@H]2c2ccc(N(C)C)cc2)cc(OC)c1OC` (relative stereo): the IC50 was 850 nM in the assay on MCF7 [1] and 5660 nM in the assay with MDA-MB-231 [2]. Further, the Activity in the assay on MCF7 [3] was determined as 10.4%.

`COc1cc(N2C(=O)[C@H](c3ccccc3)[C@H]2c2ccc3ccccc3c2)cc(OC)c1OC` (relative stereo) gave an IC50 in the assay with MCF7 [1] of 440 nM.

In turn, `COc1ccc(/C=C\c2cc(OC)c(OC)c(OC)c2)cc1O` [COMBRETASTATIN A4] registered an IC50 in the assay on MCF7 [1] of 5 nM. Further, the inhibition entry in the assay filed under Bos taurus was “Active”. Also, the result in the assay on MCF7 [5] and with MCF7 [6] was Active. Besides, the Activity is listed as 9.43% in the assay with MCF7 [7]; 23.57% with MCF7 [8]; 10.66% with MCF7 [9]; 52.02% in the assay with MCF7 [10]; 8.36% in the assay on MCF7 [11]; 5.5% with MCF7 [3]. Besides, the Activity with MDA-MB-231 [4] was determined as 4.3%.

`COc1ccc(C2(c3ccc(OC)cc3)C(c3ccccc3)C(=O)N2c2cc(OC)c(OC)c(OC)c2)cc1` (stereo unspecified): in the assay on MCF7 [1], the IC50 is 640 nM.

As for `COc1ccc(C2(c3ccccc3)C(c3ccccc3)C(=O)N2c2cc(OC)c(OC)c(OC)c2)cc1` (stereo unspecified), the IC50 with MCF7 [1] turned out to be 430 nM.

`COc1ccc([C@@H]2[C@@H](c3ccccc3)C(=O)N2Cc2cc(OC)c(OC)c(OC)c2)cc1` (relative stereo) yielded an IC50 with MCF7 [1] of 38600 nM.

In turn, `COc1ccc([C@@H]2[C@@H](c3ccccc3)C(=O)N2c2cc(OC)c(OC)c(OC)c2)cc1Br` (relative stereo) showed an IC50 with MCF7 [1] of 1420 nM.

Turning to `COc1cc(OC)c([C@@H]2[C@@H](c3ccccc3)C(=O)N2c2cc(OC)c(OC)c(OC)c2)c(OC)c1` (relative stereo), the IC50 with MCF7 [1] worked out at 18700 nM; in the assay on MDA-MB-231 [2] it was 5740 nM. The Activity in the assay with MDA-MB-231 [4] came out at 0%.

Turning to `COc1cc(N2C(=O)C(c3ccccc3)C2(c2ccccc2)c2ccccc2)cc(OC)c1OC` (stereo unspecified), the IC50 with MCF7 [1] amounted to 3840 nM.

For `COc1cc(N2C(=O)[C@H](c3ccccc3)[C@H]2c2ccc(F)cc2)cc(OC)c1OC` (relative stereo), the IC50 amounted to 350 nM in the assay with MCF7 [1] and 1140 nM in the assay on MDA-MB-231 [2]. For the same molecule, the Activity with MDA-MB-231 [4] is listed as 0%.

As for `COc1cc([C@@H]2[C@@H](c3ccccc3)C(=O)N2c2cc(OC)c(OC)c(OC)c2)cc(OC)c1OC` (relative stereo), the IC50 with MCF7 [1] was 69800 nM; with MDA-MB-231 [2], 65600 nM. Moreover, the Activity with MDA-MB-231 [4] stood at 0%.

For `COc1cc(OC)c([C@@H]2[C@@H](c3ccccc3)C(=O)N2c2cc(OC)c(OC)c(OC)c2)cc1OC` (relative stereo), the values for the IC50 in the assay with MCF7 [1] and in the assay on MDA-MB-231 [2] were 46900 nM and 38900 nM, respectively. The Activity with MDA-MB-231 [4] is given as 0%.

For the molecule `CCOc1ccc([C@@H]2[C@@H](c3ccccc3)C(=O)N2c2cc(OC)c(OC)c(OC)c2)cc1` (relative stereo), the IC50 in the assay with MCF7 [1] is 220 nM; with MDA-MB-231 [2], 830 nM. Besides, the inhibition entry in the assay filed under Bos taurus was “Active”. The outcome in the assay on MCF7 [12] and with MCF7 [13] was Active. The Activity in the assay with MCF7 [14] is on record as 13.97%; in the assay with MCF7 [15] it was 21.18%; with MCF7 [16] it was 9.49%; in the assay on MCF7 [17] it was 47.53%; with MCF7 [18], 7.4%; in the assay with MDA-MB-231 [4], 5.4%.
